In article PMC10682633 (Heliyon, 2023):

Assays:
tyrosinase [1] = details: tyrosinase inhibition; cited from earlier work
mushroom tyrosinase = assay: Tyrosinase inhibitory assay; format: biochemical; details: for % inhibition at 50 μM: 50 μM compound, L-DOPA substrate; for IC50: read-out: IC50 (μM) ± RSD, L-DOPA substrate, means ± RSD
[2] = Antioxidant activity, DPPH assay; details: for % inhibition at 200 μM: 200 μM compound; for IC50: read-out: IC50(μM) ± RSD
tyrosinase [3] = assay: Enzyme kinetic studies; format: biochemical; details: Lineweaver-Burk plot; L-DOPA 0-1.5 mM; inhibitor 5-80 μM
Method in brief: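 Mushroom tyrosinase with L-DOPA as substrate, tested across several inhibitor concentrations. Reaction rates were plotted as 1/V against 1/[S] (Lineweaver–Burk double-reciprocal plot) to assign the inhibition type. Km was read from this plot.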

% inhibition at 50 μM (mushroom tyrosinase) [%] | IC50 (mushroom tyrosinase) [µM] | Compound | % inhibition at 200 μM [2] [%] | other results
– | – | O=c1cc(/C=C/c2cc(=O)c(O)co2)occ1O [B, (E)-6,6'-(ethene-1,2-diyl)bis(3-hydroxy-4H-pyran-4-one)] | – | IC50 (tyrosinase [1]): 3.63 µM
29.14 ± 2.86 | – | O=c1cc(CO)oc(C(Nc2ccccn2)c2ccccc2)c1O (stereo not drawn) [Compound 4a, 3-Hydroxy-6-(hydroxymethyl)-2-(phenyl(pyridin-2-ylamino)methyl)-4H-pyran-4-one] | 20.86 ± 4.41 | –
59.42 ± 5.71 | 28.2 ± 3.63 | O=c1cc(CO)oc(C(Nc2ccccn2)c2ccccc2F)c1O (stereo not drawn) [Compound 4b, 2-((2-Fluorophenyl)(pyridin-2-ylamino)methyl)-3-hydroxy-6-(hydroxymethyl)-4H-pyran-4-one] | 14.09 ± 4.10 | –
28.47 ± 1.59 | – | O=c1cc(CO)oc(C(Nc2ccccn2)c2cccc(F)c2)c1O (stereo not drawn) [Compound 4c, 2-((3-Fluorophenyl)(pyridin-2-ylamino)methyl)-3-hydroxy-6-(hydroxymethyl)-4H-pyran-4-one] | 18.65 ± 3.05 | –
60.35 ± 1.43 | 22.4 ± 3.34 | O=c1cc(CO)oc(C(Nc2ccccn2)c2ccccc2Cl)c1O (stereo not drawn) [Compound 4d, 2-((2-Chlorophenyl)(pyridin-2-ylamino)methyl)-3-hydroxy-6-(hydroxymethyl)-4H-pyran-4-one] | 19.49 ± 3.98 | –
50.57 ± 2.65 | 44.7 ± 3.59 | O=c1cc(CO)oc(C(Nc2ccccn2)c2cccc(Cl)c2)c1O (stereo not drawn) [Compound 4e, 2-((3-Chlorophenyl)(pyridin-2-ylamino)methyl)-3-hydroxy-6-(hydroxymethyl)-4H-pyran-4-one] | 17.21 ± 4.01 | –
60.85 ± 4.29 | 23.4 ± 4.19 | O=c1cc(CO)oc(C(Nc2ccccn2)c2ccccc2Br)c1O (stereo not drawn) [Compound 4f, 2-((2-Bromophenyl)(pyridin-2-ylamino)methyl)-3-hydroxy-6-(hydroxymethyl)-4H-pyran-4-one] | 13.03 ± 2.86 | –
33.71 ± 4.88 | – | O=c1cc(CO)oc(C(Nc2ccccn2)c2cccc(Br)c2)c1O (stereo not drawn) [Compound 4g, 2-((3-Bromophenyl)(pyridin-2-ylamino)methyl)-3-hydroxy-6-(hydroxymethyl)-4H-pyran-4-one] | 18.44 ± 1.54 | –
74.85 ± 4.26 | 20.4 ± 2.15 | O=c1cc(CO)oc(C(Nc2ccccn2)c2cccc([N+](=O)[O-])c2)c1O (stereo not drawn) [Compound 4h, 3-Hydroxy-6-(hydroxymethyl)-2-((3-nitrophenyl)(pyridin-2-ylamino)methyl)-4H-pyran-4-one] | – | Mode of inhibition (tyrosinase [3]): uncompetitive; % inhibition at 200 μM ([2]; 200 µM): 37.27 ± 5.42%
56.57 ± 3.84 | 30.9 ± 4.13 | COc1ccc(C(Nc2ccccn2)c2oc(CO)cc(=O)c2O)cc1[N+](=O)[O-] (stereo not drawn) [Compound 4i, 3-Hydroxy-6-(hydroxymethyl)-2-((4-methoxy-3-nitrophenyl)(pyridin-2-ylamino)methyl)-4H-pyran-4-one] | 64.24 ± 3.39 | IC50 [2]: 121 ± 10.4 µM
– | > 50 | Cc1cccc(C(Nc2ccccn2)c2oc(CO)cc(=O)c2O)c1 (stereo not drawn) [Compound 4j, 3-Hydroxy-6-(hydroxymethyl)-2-((pyridin-2-ylamino)(m-tolyl)methyl)-4H-pyran-4-one] | 17.90 ± 6.77 | % inhibition at 50 μM (mushroom tyrosinase; 50 µM): 16.85 ± 3.14%
22.28 ± 4.52 | > 50 | Cc1ccc(C(Nc2ccccn2)c2oc(CO)cc(=O)c2O)cc1 (stereo not drawn) [Compound 4k, 3-Hydroxy-6-(hydroxymethyl)-2-((pyridin-2-ylamino)(p-tolyl)methyl)-4H-pyran-4-one] | 26.96 ± 2.54 | –
52.07 ± 5.27 | 37.1 ± 5.42 | COc1cccc(C(Nc2ccccn2)c2oc(CO)cc(=O)c2O)c1O (stereo not drawn) [Compound 4l, 3-Hydroxy-2-((2-hydroxy-3-methoxyphenyl)(pyridin-2-ylamino)methyl)-6-(hydroxymethyl)-4H-pyran-4-one] | 30.61 ± 5.76 | –
35.42 ± 2.43 | – | O=c1cc(CO)oc(C(Nc2ccccn2)c2ccc(COc3ccccc3)cc2)c1O (stereo not drawn) [Compound 4m, 3-Hydroxy-6-(hydroxymethyl)-2-((4-(phenoxymethyl)phenyl)(pyridin-2-ylamino)methyl)-4H-pyran-4-one] | 23.30 ± 5.17 | –
– | – | O=c1c(O)c(-c2ccc(O)c(O)c2)oc2cc(O)cc(O)c12 [Quercetin, reference compound] | – | IC50 [2]: 18.6 ± 2.19 µM
